The record followed here is ChEMBL document CHEMBL2331121, “Design, synthesis, and pharmacological characterization of N- and O-substituted 5,6,7,8-tetrahydro-4H-isoxazolo[4,5-d]azepin-3-ol analogues: novel 5-HT(2A)/5-HT(2C) receptor agonists with pro-cognitive properties” (J Med Chem, 2013).

In experiment [1] the target is T1, 5-hydroxytryptamine receptor 2A (Homo sapiens, UniProt P28223). The format is functional, cell-based, HEK293.
The target of experiment [2] is T2, 5-hydroxytryptamine receptor 2C (Homo sapiens, UniProt P28335).
T2 sequence (P28335 whole entry): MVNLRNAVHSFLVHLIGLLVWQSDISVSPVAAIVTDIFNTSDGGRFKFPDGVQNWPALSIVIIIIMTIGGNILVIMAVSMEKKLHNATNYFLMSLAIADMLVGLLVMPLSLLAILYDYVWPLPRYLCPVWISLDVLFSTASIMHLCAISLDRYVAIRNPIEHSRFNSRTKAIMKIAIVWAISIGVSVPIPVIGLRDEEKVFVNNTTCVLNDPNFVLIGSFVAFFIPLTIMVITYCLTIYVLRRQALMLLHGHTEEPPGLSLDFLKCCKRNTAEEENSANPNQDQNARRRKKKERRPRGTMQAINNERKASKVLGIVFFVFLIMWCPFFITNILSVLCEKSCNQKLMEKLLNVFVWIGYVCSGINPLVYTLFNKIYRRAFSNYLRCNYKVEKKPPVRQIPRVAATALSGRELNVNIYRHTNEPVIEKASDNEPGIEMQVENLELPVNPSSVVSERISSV
The experiment is described as follows: Antagonist activity at human 5HT2C receptor expressed in HEK293 cells assessed as inhibition of 5HT-induced intracellular calcium release measured for 90 secs by fluorescence assay. Format: functional, cell-based.

Experiment [3] deals with T2, 5-hydroxytryptamine receptor 2C. The experiment is described as follows: Displacement of [3H]mesulergine from human 5HT2C receptor expressed in tsA201 cell membranes after 1 hr by scintillation counting analysis.
The target of experiment [4] is T1, 5-hydroxytryptamine receptor 2A. Put plainly: biochemical. The format is cell-based, tsA201.
Experiment [5] has the same target. Put plainly: Agonist activity at human 5HT2A receptor expressed in HEK293 cells assessed as induction of intracellular calcium release at 100 to 1000 uM by fluorescence assay. Format: functional, cell-based. The procedure, abridged:
(§1)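 Stable polyclonal h5-HT2A or h5-HT2C HEK293 cells plated on poly-D-lysine wells, loaded next day with Fluo-4/AM for 1 h at 37 °C. Buffer was HBSS with 20 mM HEPES, 1 mM CaCl₂, 1 mM MgCl₂, 2.5 mM probenecid, pH 7.4. Fluorescence read at 485/525 nm before and up to 90 s after agonist addition. Responses normalised to 5-HT on the same plate. Duplicate, 4−10 experiments.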

Experiment [6] has as its target T3, 5-hydroxytryptamine receptor 2C (Homo sapiens) (UniProt P28335).
T3 sequence (whole entry): T2 sequence (P28335 whole entry)
The experiment is described as follows: Agonist activity at human 5HT2C receptor expressed in HEK293 cells assessed as induction of intracellular calcium release at 100 to 1000 uM by fluorescence assay. Format: functional, cell-based. The essentials: as §1

Experiment [7] concerns the target T4, 5-hydroxytryptamine receptor 2C (Rattus norvegicus) (UniProt P08909).
T4 sequence (whole entry): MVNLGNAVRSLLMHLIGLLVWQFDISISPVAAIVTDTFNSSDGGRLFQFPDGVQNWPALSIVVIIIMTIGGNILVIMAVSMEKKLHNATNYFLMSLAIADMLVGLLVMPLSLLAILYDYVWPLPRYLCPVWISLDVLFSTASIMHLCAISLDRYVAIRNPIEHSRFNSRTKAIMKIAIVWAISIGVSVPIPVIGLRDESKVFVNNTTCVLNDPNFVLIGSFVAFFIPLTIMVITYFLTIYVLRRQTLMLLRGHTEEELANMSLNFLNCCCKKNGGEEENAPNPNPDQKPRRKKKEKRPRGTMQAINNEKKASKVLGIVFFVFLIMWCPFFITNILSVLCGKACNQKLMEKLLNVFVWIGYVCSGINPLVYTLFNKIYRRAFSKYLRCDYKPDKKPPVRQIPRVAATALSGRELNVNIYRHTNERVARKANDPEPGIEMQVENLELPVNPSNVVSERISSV
The experiment is described as follows: Displacement of [125I]-N-(p-I-Bn)-THAZ from 5HT2C receptor in rat midbrain membrane after 1 hr by scintillation counting analysis. Format: cell membranes.

The target of experiment [8] is T4, 5-hydroxytryptamine receptor 2C (Rattus norvegicus). Put plainly: Displacement of [125I]-N-(p-I-Bn)-THAZ from 5HT2C receptor in rat cerebellum membrane after 1 hr by scintillation counting analysis. Format: cell membranes.
The target is the same in experiment [9]. The experiment is described as follows: Displacement of [125I]-N-(p-I-Bn)-THAZ from 5HT2C receptor in rat hippocampal membrane after 1 hr by scintillation counting analysis. The settings on record: Hippocampus. Format: cell membranes.
Experiment [10] deals with T5, 5-hydroxytryptamine receptor 2C (Rattus norvegicus, UniProt P08909).
T5 sequence (P08909 whole entry): T4 sequence (whole entry)
The experiment is described as follows: (§2) Displacement of [125I]-N-(p-I-Bn)-THAZ from 5HT2C receptor in rat cerebral cortex membrane after 1 hr by scintillation counting analysis. Format: cell membranes.

The target in experiment [11] is T4, 5-hydroxytryptamine receptor 2C (Rattus norvegicus). The experiment is described as §2. The format is cell membranes.

The structures appear in SMILES notation. The source made the active and inactive calls. No cut-off for these calls is given here.

T1 sequence (P28223 whole entry): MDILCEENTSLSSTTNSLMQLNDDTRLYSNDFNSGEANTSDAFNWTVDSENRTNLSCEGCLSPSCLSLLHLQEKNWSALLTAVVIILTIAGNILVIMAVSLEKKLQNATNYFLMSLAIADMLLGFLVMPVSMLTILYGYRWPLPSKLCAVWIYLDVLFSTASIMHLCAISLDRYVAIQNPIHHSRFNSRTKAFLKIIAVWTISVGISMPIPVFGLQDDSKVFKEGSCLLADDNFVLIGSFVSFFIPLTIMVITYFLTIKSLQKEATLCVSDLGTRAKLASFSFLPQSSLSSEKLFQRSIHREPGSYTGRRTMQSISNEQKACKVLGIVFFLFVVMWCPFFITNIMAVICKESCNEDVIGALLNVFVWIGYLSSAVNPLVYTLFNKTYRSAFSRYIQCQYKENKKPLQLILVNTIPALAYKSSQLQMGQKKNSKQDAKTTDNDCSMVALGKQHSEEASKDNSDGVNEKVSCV

Regarding `OC(c1ccccc1)C1CCN(CCc2ccccc2)CC1` (configuration not stated) [GLEMANSERIN], the Ki in [1] (read-out: pKi (converted)) is 2.45 nM; in experiment [2], 10000 nM.

`CN1CC2c3ccccc3Oc3ccc(Cl)cc3C2C1` (racemic) [ASENAPINE]: the Ki in experiment [1] (read-out: Ki) was found to be 0.91 nM; in experiment [2] it was 2.5 nM.

Take `Cn1oc2c(c1=O)CCNCC2`: the Ki in experiment [3] is above 300000 nM; in experiment [4] (read-out: Ki), above 300000 nM; in experiment [4] (read-out: pKi (converted)), above 316000 nM. Moreover, the result in [5] and in experiment [6] was Active.

Take `O=c1c2c(on1Cc1ccc(I)cc1)CCNCC2`: the result in [7], in experiment [8] and in experiment [9] was inactive. The values for the Ki in experiment [10] and in experiment [3] were 10.2 nM and 310 nM, respectively. Moreover, the Activity result in experiment [11] is “Dose-dependent effect”.

With `c1ccc(COc2noc3c2CNCC3)cc1`, the result in experiment [5] and in experiment [6] was Active.
